From ChEMBL document CHEMBL1124900, “Synthesis of substituted 7,12-dihydropyrido[3,2-b:5,4-b']diindoles: rigid planar benzodiazepine receptor ligands with inverse agonist/antagonist properties” (J Med Chem, 1990) come the findings set out here.

A short description of data set [1]: Partition coefficient (logP). The data set is classed as physicochemical. Particulars: octanol/water. In outline:
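Crude octanol/water log P calculated from tabulated fragmentation constants; for one hydroxy analogue also determined experimentally.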

For data set [2], the system named is Mus musculus. The data set is described as follows: Convulsant effects in mice treated with PTZ (40 mg/kg) dose. The data set is classed as functional.
Data set [3] has as its target GABA-A receptor; anion channel. The data set is described as follows: In vitro inhibition of [3H]flunitrazepam binding to rat GABA-A Benzodiazepine receptor. The data set is classed as protein-complex assay.
The target of data set [4] is GABA-A receptor; anion channel. The data set is described as follows: In vitro potency measured against [3H]diazepam at the benzodiazepine receptor in rat. In outline:
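Male Sprague-Dawley rats (175-250 g); cerebral cortex homogenized in 50 mM Tris-HCl pH 7.4 and washed by repeated centrifugation at 2000g. Membranes incubated with 2 nM [3H]diazepam for 60-90 min at 0-4 °C, then filtered. Nonspecific binding defined with 10 µM flunitrazepam. Six or more concentrations; IC50 from Hill plots; mean of at least three determinations.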

The subject of data set [5] is Mus musculus. The data set is described as follows: Antagonism of Diazepam (2.5 mg/kg) anticonvulsant effects in mice treated with PTZ (80 mg/kg). It counts as functional. In outline: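 Male NIH mice in groups of 10 received graded ip doses in Emulphor/saline 1:9, or vehicle. Diazepam 2.5 mg/kg ip followed 15 min later, then PTZ 80 mg/kg 15 min after that. ED50 is the dose antagonizing diazepam's protection against tonic/clonic convulsions in 50% of mice. Highest dose tested was 30 or 40 mg/kg.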

Usually logP stands for a log measure of how a compound divides between an organic and an aqueous phase. One may read the ED50 as the midpoint of the dose-response relation. A lower ED50 goes with greater potency. As usually defined, the IC50 is the concentration that gives 50% inhibition.

Molecules are shown by their SMILES.

For `c1ccc2c(c1)[nH]c1c2ncc2[nH]c3ccccc3c21`, the logP in data set [1] stood at 3.87. The compound `CC(C)(C)C(=O)Oc1ccc2c(c1)[nH]c1c3c4ccccc4nc-3c[nH]c12` yielded an ED50 in data set [2] of 17.5 mg/kg. This compound displayed an IC50 in data set [3] of 0.2 µM.

`Fc1ccc2[nH]c3c4c5ccccc5nc-4c[nH]c3c2c1` showed an IC50 in data set [4] of 0.006 µM. The ED50 in data set [2] was more than 30 mg/kg. In data set [1], this compound came in with a logP of 4.01. Regarding `O=S(=O)(O)c1ccc2[nH]c3c(ncc4[nH]c5ccc(S(=O)(=O)O)cc5c43)c2c1`, the IC50 in data set [4] amounted to 5 µM. The same measure, in the same setting: the same measure for `Brc1ccc2[nH]c3c(ncc4[nH]c5ccc(Br)cc5c43)c2c1`: more than 0.32 µM; for `c1ccc(COc2cccc3[nH]c4c5c6ccccc6nc-5c[nH]c4c23)cc1`: more than 4 µM; for `Oc1cccc2[nH]c3c4c5ccccc5nc-4c[nH]c3c12`: 0.578 µM. The same measure, in the same setting: the same measure for `Nc1ccc2[nH]c3c[nH]c4c5cc(Cl)ccc5nc-4c3c2c1`: more than 0.35 µM. `Brc1ccc2c(c1)[nH]c1c3c4ccccc4nc-3c[nH]c12` came in with a half-maximal inhibitory concentration (IC50) in data set [4] of 0.019 µM. In addition, the ED50 in data set [2] and in data set [5] was more than 40 mg/kg throughout. This compound displayed a logP in data set [1] of 4.73. The compound `Clc1ccc2c(c1)[nH]c1c2ncc2[nH]c3ccccc3c21` displayed an ED50 in data set [2] of more than 30 mg/kg. The logP in data set [1] turned out to be 4.58. On to `Brc1ccc2[nH]c3cnc4c5ccccc5[nH]c4c3c2c1`, for which half-maximal inhibition in data set [4] (IC50) was put at 0.006 µM. The same measure, in the same setting: the same measure for `c1ccc(COc2ccc3c(c2)[nH]c2c3ncc3[nH]c4ccccc4c32)cc1`: more than 4 µM. In data set [4], `COc1ccc2c(c1)[nH]c1c3c4ccccc4nc-3c[nH]c12.Cl` showed an IC50 of 0.008 µM. Besides, the ED50 in data set [2] was 7 mg/kg; in data set [5], 3.9 mg/kg. Besides, the logP in data set [1] amounted to 4.04. In data set [4], `Cn1c2ccccc2c2c3nc4ccccc4c-3[nH]cc21` displayed an IC50 of 1.14 µM. Same read-out and setting: the same measure for `Cc1cccc2c1[nH]c1c3c4ccccc4nc-3c[nH]c12`: 0.083 µM; for `Cc1ccc2[nH]c3c4c5ccccc5nc-4c[nH]c3c2c1`: 0.224 µM; for `Cc1cccc2[nH]c3c4c5ccccc5nc-4c[nH]c3c12`: more than 5 µM. The same measure, in the same setting: the same measure for `Brc1ccc2[nH]c3c4c5ccccc5nc-4c[nH]c3c2c1`: 0.75 µM.

For the compound `Cn1c2ccccc2c2[nH]cc3nc4ccccc4c-3c21`, 0.157 µM corresponded to half-maximal inhibition in data set [4] (IC50). Still for that read-out and setting: the value for `Brc1cccc2c1[nH]c1c3c4ccccc4nc-3c[nH]c12` was 0.028 µM. On the same count and under the same terms, the same measure for `CCc1nc2c3ccccc3[nH]c2c2c1[nH]c1ccccc12`: 0.25 µM.

Turning to `Cc1ccc2c(c1)[nH]c1c3c4ccccc4nc-3c[nH]c12`, in data set [4], the IC50 was 0.008 µM. In addition, the ED50 in data set [2] and in data set [5] was more than 40 mg/kg throughout. This compound also registered a logP in data set [1] of 4.53. In data set [4], `COc1cccc2[nH]c3c4c5ccccc5nc-4c[nH]c3c12` yielded an IC50 of 0.25 µM. Still for that read-out and setting: the value for `Clc1ccc2[nH]c3c[nH]c4c5cccc(Cl)c5nc-4c3c2c1` was 0.31 µM. Turning to `Oc1ccc2c(c1)[nH]c1c3c4ccccc4nc-3c[nH]c12`, the IC50 in data set [4] was determined as 0.006 µM. Besides, the ED50 in data set [2] and in data set [5] was more than 40 mg/kg in each case. Also, the logP in data set [1] was found to be 0.95. In data set [4], `Nc1ccc2[nH]c3c[nH]c4c5ccccc5nc-4c3c2c1` registered an IC50 of 0.044 µM. Same read-out and setting: the same measure for `O=[N+]([O-])c1ccc2[nH]c3c[nH]c4c5cc(Cl)ccc5nc-4c3c2c1`: 1.19 µM. `O=[N+]([O-])c1ccc2[nH]c3c[nH]c4c5ccccc5nc-4c3c2c1` returned an IC50 in data set [4] of 0.004 µM.

`O=[N+]([O-])c1ccc2[nH]c3c[nH]c4c5ccc(Cl)cc5nc-4c3c2c1` displayed an IC50 in data set [4] of 0.126 µM.

On to `Fc1ccc2c(c1)[nH]c1c3c4ccccc4nc-3c[nH]c12`, for which the ED50 in data set [2] and in data set [5] was more than 30 mg/kg in each case. This compound gave a logP in data set [1] of 4.01.

`Oc1ccc2[nH]c3c4c5ccccc5nc-4c[nH]c3c2c1`: the half-maximal inhibitory concentration (IC50) in data set [4] came to 0.114 µM. Moreover, the ED50 in data set [2] and in data set [5] was more than 40 mg/kg throughout. In the case of `Nc1ccc2[nH]c3c[nH]c4c5ccc(Cl)cc5nc-4c3c2c1`, inhibition in data set [4] was half-maximal at 0.098 µM (IC50). Same read-out and setting: the value for `c1ccc(COc2ccc3[nH]c4c5c6ccccc6nc-5c[nH]c4c3c2)cc1` was 1.6 µM.
